The values below come from PubChem BioAssay.

A short description of assay [1]: inhibitors of TNFa-induced NFkB p65 translocation, primary screen, imaging, HUVEC, MLSMR starter and 10KST1 sets (AID 438;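 active = inhibition above 20% together with a positive visual image hit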;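 note: compound added about 3h40 before a 20 min TNFalpha stimulation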;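 for inhibition: signal is the nuclear over cytoplasmic p65 intensity ratio per well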). Conditions: HUVEC TNFa-induced p65 nuclear translocation; cell count: measured here: nuclei count (cytotoxicity indicator), at 2.08 µM; inhibition: at 2 µM, stronger effect = higher value, 0% TNFa-plus-vehicle, 100% no-TNFa wells.
Assay [2] in a line: reduction of polyQ htt aggregates in cells – imaging, exon1htt(103Q)mCFP cells, high-content imaging, primary screen (AID 483;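 active = visual image review flags a hit and inhibition of aggregation exceeds 20%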;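 note: compound exposure lasted 3 days before fixation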;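 for nuclei count: percent of the per-plate median nuclei count of sample wells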). Conditions: exon1htt(103Q)mCFP cell line, aggregate imaging, at 2 µM; inhibition of aggregation: stronger effect = higher value; nuclei count: measured here: cell count, toxicity.
A short description of assay [3]: endothelial E-selectin expression blockers – imaging, HUVEC, immunofluorescence, MLSMR starter and 10KST1 sets, primary screen (AID 487;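 active = visually confirmed hit in the image check and inhibition above 20%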;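 for inhibition: signal is fraction of cell area covered by stained E-selectin grains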;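 for nuclei count: 100% = median nuclei count of all wells on the same plate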). Conditions: HUVEC TNFalpha-induced E-selectin immunofluorescence imaging, at 2 µM; inhibition: stronger effect = higher value; nuclei count: measured here: cell number, toxicity.
Assay [4] deals with Voltage-gated potassium channel subunit beta-2 (Rattus norvegicus) (UniProt P62483). The experiment in a line: inhibitors of rat Kvbeta2 reductase activity – biochemical, NADPH fluorescence, primary screen (AID 622;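 active = fluorescence slope higher than the sample average by over 3 SD, cut at about -0.22 in these data, passing the limit was not always enough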;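 note: slope of raw intensity against log time taken from 70 to 1610 s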). Conditions: recombinant KvBeta, 4-cyanobenzaldehyde reduction, at 10 µM, stronger effect = higher value.
Assay [5] shares this target. The assay is described as follows: enhancers of rat Kvbeta2 NADPH turnover – biochemical, NADPH fluorescence, primary screen (AID 623).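 Note: fluorescence intensity change per second fitted from 20 to 320 s.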 Conditions: Recombinant KvBeta, NADPH fluorescence decrease slope, 10 min; at 10 µM; stronger effect = lower value.
The target of assay [6] is Muscarinic acetylcholine receptor M4 (Homo sapiens) (UniProt P08173). The experiment in a line: M4-linked GIRK flux change, two-sided – cell-based, HEK293 M4/GIRK, thallium flux, BTC-AM, M4 allosteric agonist project, primary screen (AID 625;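 active = fluorescence slope after compound addition differing from the mean of all tested samples at 99.7% confidence, mostly higher but some lower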;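 note: thallium influx through GIRK channels coupled to M4 in HEK293 cells with BTC-AM dye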). Conditions: at 10 µM, actives lie on both sides. The procedure, abridged:
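Material: HEK293 cells with M4 receptor and GIRK channels; Times: cells overnight at 37 °C, BTC-AM loading 1 h, reads 2 min total; Technique: kinetic BTC-AM fluorescence sampled at 1 Hz, 10 s pre-addition baseline; Read-out basis: slope over 15–24 s of trace normalized to starting intensity; Controls: carbachol positive, DMSO negative.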

Assay [7] in a line: blockers of RIG-like receptor reporter activation – cell-based, Sendai virus stimulus, luciferase, 10K MLSCN set, TLR/RLR signaling modifier project, primary screen (AID 602276;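 active = inhibition at or above 50% at 10 µM; inactive = inhibition below 50%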;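 note: firefly luciferase from ISG56 promoter only with Renilla not read in this screen; 0% = Sendai virus plus DMSO and 100% = medium plus DMSO without virus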). Conditions: HEK293 RL24 IRF3 luciferase reporter, at 10 µM, stronger effect = higher value. On the technique in general: A reporter such as luciferase makes a cellular process visible.
Assay [8] in a line: TLR3 IRF3 reporter activation blockers – cell-based, poly I:C stimulus, luciferase, 10K MLSCN set, primary screen (AID 602277;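 active = inhibition of the reporter signal at or above 50%; inactive = inhibition below 50%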). Conditions: HEK293-TLR3 RL24 IRF3 luciferase reporter, at 10 µM, stronger effect = higher value.

Activity calls are given as the source filed them.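 Rule for the calls, unless noted: active = NADPH fluorescence slope more negative than the mean of all samples by about 3 SD, 99.7% confidence; inactive = the rest.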

Sequence of Voltage-gated potassium channel subunit beta-2 (Rattus norvegicus) (P62483 whole entry, looked up): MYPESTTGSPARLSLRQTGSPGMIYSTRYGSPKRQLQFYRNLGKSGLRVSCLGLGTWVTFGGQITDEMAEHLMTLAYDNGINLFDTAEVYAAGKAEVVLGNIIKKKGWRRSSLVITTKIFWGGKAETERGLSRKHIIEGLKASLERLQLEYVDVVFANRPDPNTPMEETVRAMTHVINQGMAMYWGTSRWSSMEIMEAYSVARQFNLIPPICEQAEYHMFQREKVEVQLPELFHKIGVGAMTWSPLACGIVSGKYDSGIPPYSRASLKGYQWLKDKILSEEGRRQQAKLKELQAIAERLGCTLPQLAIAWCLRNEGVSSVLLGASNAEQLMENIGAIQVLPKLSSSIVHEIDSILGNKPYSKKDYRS
Sequence of Muscarinic acetylcholine receptor M4 (Homo sapiens) (P08173 whole entry, looked up): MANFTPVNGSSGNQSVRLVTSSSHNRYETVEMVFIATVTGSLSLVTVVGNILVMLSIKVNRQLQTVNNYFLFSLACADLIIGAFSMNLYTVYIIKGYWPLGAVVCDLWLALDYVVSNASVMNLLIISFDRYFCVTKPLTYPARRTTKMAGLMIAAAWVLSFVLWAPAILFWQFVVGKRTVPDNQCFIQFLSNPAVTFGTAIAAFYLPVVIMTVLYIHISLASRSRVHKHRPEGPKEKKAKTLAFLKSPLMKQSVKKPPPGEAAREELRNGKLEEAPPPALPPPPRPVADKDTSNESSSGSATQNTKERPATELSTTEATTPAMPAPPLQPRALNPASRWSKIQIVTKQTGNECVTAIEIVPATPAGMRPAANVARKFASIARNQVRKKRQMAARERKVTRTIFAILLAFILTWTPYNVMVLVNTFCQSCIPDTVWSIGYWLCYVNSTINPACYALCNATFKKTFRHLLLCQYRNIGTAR

As usually defined, the inhibition is the drop in the measured response relative to a control, in per cent. Regarding `Cc1nc(SCC#N)c2c(C)c(C)sc2n1`, the cell count in assay [1] was 818. In addition, the inhibition in assay [1] was -4.3% (inactive); in assay [3], -84.3% (inactive); in assay [7], 10.7% (inactive); in assay [8], -9.75% (inactive). The inhibition of aggregation in assay [2] was -3.4% (inactive). Further, the nuclei count in assay [2] is 101%; in assay [3], 118%. For the same compound, the fluorescence slope was -0.551 (inactive) in assay [4] and 0.00593 (inactive) in assay [6]. Besides, in assay [5], the NADPH fluorescence slope was -2.7e-05 (inactive).

As for `O=C(CNS(=O)(=O)c1ccc(Br)s1)N1CCN(c2ncccn2)CC1`, in assay [1], the cell count turned out to be 352. The inhibition is 2.7% (inactive) in assay [1], -48.3% (inactive) in assay [3], -5.84% (inactive) in assay [7] and -10.7% (inactive) in assay [8]. For the same compound, the inhibition of aggregation in assay [2] was 13.7% (inactive). Further, the nuclei count was determined as 101% in assay [2] and 86.3% in assay [3]. In addition, the fluorescence slope was -0.532 (inactive) in assay [4] and 0.00447 (inactive) in assay [6]. In assay [5], the NADPH fluorescence slope is -0.000106 (inactive).

Regarding `Cn1c(=O)c(NC(=O)c2ccccc2)c2n(c1=S)CCCCC2`, in assay [1], the cell count came to 359. Moreover, the inhibition was -5.7% (inactive) in assay [1], -17% (inactive) in assay [3], 16.3% (inactive) in assay [7] and 20% (inactive) in assay [8]. Moreover, the inhibition of aggregation in assay [2] was 13.7% (inactive). Moreover, the nuclei count in assay [2] turned out to be 95.3%; in assay [3], 107%. In addition, the fluorescence slope in assay [4] was -0.57 (inactive); in assay [6], 0.00647 (inactive). For the same compound, the NADPH fluorescence slope in assay [5] was -1.1e-05 (inactive).

With `c1ccc(CNC2=NCCC2)nc1`, the cell count in assay [1] was 414. The inhibition is -5.7% (inactive) in assay [1], 42.6% (inactive) in assay [3], 1.8% (inactive) in assay [7] and 10.1% (inactive) in assay [8]. Besides, the inhibition of aggregation in assay [2] was 14.2% (inactive). The nuclei count in assay [2] was found to be 65.8%; in assay [3] it was 75.5%. Moreover, the fluorescence slope in assay [4] is -0.586 (inactive); in assay [6], 0.00615 (inactive). The NADPH fluorescence slope in assay [5] is -2.6e-05 (inactive).

On to `O=C(Nc1ccncc1)c1cncc(Br)c1`, for which, in assay [1], the cell count was 718. Moreover, the inhibition in assay [1] is -3% (inactive); in assay [3], -153% (inactive); in assay [7], 1.8% (inactive); in assay [8], 0.632% (inactive). The inhibition of aggregation in assay [2] was -6.3% (inactive). The nuclei count in assay [2] is 98%; in assay [3], 114%. Further, the fluorescence slope in assay [4] is -0.243 (inactive); in assay [6] it was 0.00626 (inactive). In addition, the NADPH fluorescence slope in assay [5] is -9.4e-06 (inactive).

On to `CCOC(=O)c1cccc(NC(=O)CSc2nnc(-c3ccoc3C)n2CCOC)c1`, for which, in assay [1], the cell count stood at 553. The inhibition is -9.5% (inactive) in assay [1], -140% (inactive) in assay [3], 18.8% (inactive) in assay [7] and 27.2% (inactive) in assay [8]. In addition, the inhibition of aggregation in assay [2] is 1% (inactive). For the same compound, the nuclei count in assay [2] stood at 89.7%; in assay [3] it was 133%. Moreover, the fluorescence slope in assay [4] is -0.577 (inactive); in assay [6] it was 0.00584 (inactive). For the same compound, the NADPH fluorescence slope in assay [5] is 7.3e-06 (inactive).

As to `Cc1ccnc(NC(=O)CCC(=O)N(CC(=O)NC2CCCCC2)c2cccc(C)c2C)c1`, the cell count in assay [1] turned out to be 426. Besides, the inhibition in assay [1] was 4.4% (inactive); in assay [3] it was 28.9% (inactive); in assay [7], 13.1% (inactive); in assay [8], 18.7% (inactive). Also, in assay [2], the inhibition of aggregation was -2.4% (inactive). Besides, the nuclei count in assay [2] turned out to be 103%; in assay [3] it was 125%. For the same compound, the fluorescence slope in assay [4] was -0.626 (inactive); in assay [6], 0.00484 (inactive). For the same compound, the NADPH fluorescence slope in assay [5] is 3.3e-05 (inactive).

In the case of `Oc1ccc(N2CCN(C(c3cccnc3)c3nnnn3Cc3ccccc3)CC2)cc1` (centres undefined), in assay [1], the cell count turned out to be 612. Moreover, the inhibition in assay [1] was 1.4% (inactive); in assay [3] it was -71.6% (inactive); in assay [7], 9.52% (inactive); in assay [8] it was -11.5% (inactive). Further, the inhibition of aggregation in assay [2] is -2.4% (inactive). Moreover, the values for the nuclei count in assay [2] and in assay [3] were 118% and 113%, respectively. Also, the fluorescence slope in assay [4] is -0.468 (inactive); in assay [6], 0.0054 (inactive). Moreover, the NADPH fluorescence slope in assay [5] was -0.000313 (inactive).

For `CCOc1ccc(NC(=O)CN(C)S(=O)(=O)c2cccs2)cc1`, the cell count in assay [1] stood at 650. Moreover, the inhibition in assay [1] was -12% (inactive); in assay [3], -22.6% (inactive); in assay [7], -60.5% (inactive); in assay [8] it was -62.8% (inactive). Also, the inhibition of aggregation in assay [2] is -4.9% (inactive). Also, the nuclei count in assay [2] came out at 104%; in assay [3] it was 113%. Further, the results for the fluorescence slope in assay [4] and in assay [6] were -0.587 (inactive) and 0.00617 (inactive), respectively. The NADPH fluorescence slope in assay [5] was -3.3e-05 (inactive).

Turning to `O=C(O)COc1ccc2occ(C(=O)c3ccccc3)c2c1`, in assay [1], the cell count came out at 232. Moreover, the inhibition in assay [1] is -4.4% (inactive); in assay [3] it was -56.2% (inactive); in assay [7], 10.3% (inactive); in assay [8] it was 4.56% (inactive). Also, the inhibition of aggregation in assay [2] was 24.2% (inactive). For the same compound, the nuclei count was determined as 94.5% in assay [2] and 104% in assay [3]. The values for the fluorescence slope in assay [4] and in assay [6] were -0.592 (inactive) and 0.00364 (inactive), respectively. For the same compound, the NADPH fluorescence slope in assay [5] is -4.3e-05 (inactive).

In the case of `Cc1ccccc1-c1noc(N)c1C#N`, in assay [1], the cell count was determined as 515. Further, the inhibition was 5.3% (inactive) in assay [1], 4.6% (inactive) in assay [3], 12.5% (inactive) in assay [7] and -2.11% (inactive) in assay [8]. The inhibition of aggregation in assay [2] is -0.5% (inactive). For the same compound, the nuclei count in assay [2] came out at 95.2%; in assay [3] it was 103%. For the same compound, the results for the fluorescence slope in assay [4] and in assay [6] were -0.317 (inactive) and 0.00617 (inactive), respectively. Further, the NADPH fluorescence slope in assay [5] is -2.3e-05 (inactive).

As for `C=CCOC(=O)C(C#N)c1nc2ccccc2nc1N1CCN(Cc2ccccc2)CC1` (centres undefined), the cell count in assay [1] turned out to be 469. The inhibition is -5.7% (inactive) in assay [1], -69.4% (inactive) in assay [3], 10.9% (inactive) in assay [7] and 18.7% (inactive) in assay [8]. Moreover, the inhibition of aggregation in assay [2] was -12.3% (inactive). For the same compound, the nuclei count in assay [2] worked out at 94.6%; in assay [3], 181%. In addition, the fluorescence slope in assay [4] is -0.402 (inactive); in assay [6], 0.0023 (inactive). Also, the NADPH fluorescence slope in assay [5] is 6.8e-05 (inactive).

For `CCSc1ncc(C#N)c(=O)[nH]1`, the cell count in assay [1] is 381. The inhibition is 3.5% (inactive) in assay [1], -53.9% (inactive) in assay [3], 2.6% (inactive) in assay [7] and 6.42% (inactive) in assay [8]. In assay [2], the inhibition of aggregation is -21.7% (inactive). The values for the nuclei count in assay [2] and in assay [3] were 89.7% and 102%, respectively. In addition, the fluorescence slope was -0.517 (inactive) in assay [4] and 0.00385 (inactive) in assay [6]. In assay [5], the NADPH fluorescence slope was -0.000177 (inactive).

`CC1(C)CC(=O)c2cnc(NC(=O)CSc3nc4ccccc4o3)nc2C1`: in assay [1], the cell count worked out at 257. For the same compound, the inhibition in assay [1] was -5.5% (inactive); in assay [3], -79.9% (inactive); in assay [7] it was -3.99% (inactive); in assay [8], 20% (inactive). The inhibition of aggregation in assay [2] was -24.6% (inactive). For the same compound, the nuclei count was 87.1% in assay [2] and 107% in assay [3]. For the same compound, the fluorescence slope in assay [4] was -0.294 (inactive); in assay [6] it was 0.00793 (inactive). Moreover, in assay [5], the NADPH fluorescence slope was -1.5e-05 (inactive).
